This is an account of results in ChEMBL document CHEMBL1147735, “Library design, synthesis, and screening: pyridine dicarbonitriles as potential prion disease therapeutics” (J Med Chem, 2006).

In assay [1] the target is Major prion protein (Homo sapiens) (UniProt P04156). Kind of assay: Binding affinity to truncated human PrPC at 40 uM. The method, boiled down:
(§1)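 SPR at 25 °C, 30 µL/min. Each PrPC form was amine-coupled at 2 µg/mL onto a CM5 dextran chip via NHS/EDC, with ethanolamine block; flow cell 1 served as control. Ligand at 40 µM, 1 min association, 3 min dissociation, with DMSO calibration. Binding expressed as %RU_max, normalised for immobilised RU and molecular weights.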

Assay [2] shares this target. Put plainly: Binding affinity to human PrPC at 40 uM. The method, boiled down: as §1
Assay [3] addresses Major prion protein (Mus musculus) (UniProt P04925). Put plainly: Binding affinity to mouse PrPC at 40 uM. A digest of the protocol: as §1

Chain of Major prion protein (Mus musculus) (P04925 whole entry): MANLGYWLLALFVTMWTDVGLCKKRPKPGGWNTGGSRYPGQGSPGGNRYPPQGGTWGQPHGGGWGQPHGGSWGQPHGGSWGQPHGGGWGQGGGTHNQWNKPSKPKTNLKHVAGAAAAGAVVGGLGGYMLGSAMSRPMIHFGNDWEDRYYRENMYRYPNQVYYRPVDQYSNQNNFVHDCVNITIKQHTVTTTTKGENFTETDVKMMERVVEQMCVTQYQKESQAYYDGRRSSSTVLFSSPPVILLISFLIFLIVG

Consider `COC(=O)c1ccc(Sc2nc(N)c(C#N)c(-c3ccc(C(=O)OC)cc3)c2C#N)cc1`, for which the RUmax in assay [1], in assay [2] and in assay [3] was 0% each time.
As for `COc1ccc(-c2c(C#N)c(N)nc(Sc3ccccc3)c2C#N)cc1`, the RUmax in assay [1], in assay [2] and in assay [3] was 0% throughout.
`N#Cc1c(N)nc(Sc2ccccc2)c(C#N)c1-c1ccccc1`: the RUmax in assay [1], in assay [2] and in assay [3] was 0% in each case.
Consider `CC(=O)c1ccc(-c2c(C#N)c(N)nc(Sc3ccc(O)cc3)c2C#N)cc1`, for which the RUmax in assay [1], in assay [2] and in assay [3] was 0% throughout.
Take `N#Cc1c(N)nc(Sc2ccc(O)cc2)c(C#N)c1-c1ccc(O)c(Cl)c1`: the RUmax in assay [1] worked out at 33.4%; in assay [2] it was 53.4%; in assay [3] it was 64.6%.
As to `CS(=O)(=O)c1ccc(-c2c(C#N)c(N)nc(Sc3ccc(O)cc3)c2C#N)cc1`, the RUmax in assay [1], in assay [2] and in assay [3] was 0% throughout.
Consider `CC(=O)Nc1ccc(Sc2nc(N)c(C#N)c(-c3cc(F)cc(F)c3)c2C#N)cc1`, for which the RUmax in assay [1], in assay [2] and in assay [3] was 0% in each case.
`COC(=O)c1ccc(-c2c(C#N)c(N)nc(Sc3ccc(NC(C)=O)cc3)c2C#N)cc1`: the RUmax is 6.4% in assay [1], 9.4% in assay [2] and 13.3% in assay [3].
Consider `N#Cc1c(N)nc(Sc2cccc(Cl)c2)c(C#N)c1-c1ccc(Cl)cc1`, for which the values for the RUmax in assay [1], in assay [2] and in assay [3] were 56.5%, 119% and 52.3%, respectively.
On to `N#Cc1c(N)nc(Sc2ccc(O)cc2)c(C#N)c1-c1ccc(O)c(F)c1`, for which the RUmax in assay [1] stood at 28%; in assay [2], 44.2%; in assay [3] it was 53.8%.
Take `COc1cccc(-c2c(C#N)c(N)nc(Sc3ccccc3)c2C#N)c1`: the RUmax in assay [1], in assay [2] and in assay [3] was 0% each time.
For `COC(=O)c1ccc(-c2c(C#N)c(N)nc(Sc3cccc(Cl)c3)c2C#N)cc1`, the RUmax in assay [1], in assay [2] and in assay [3] was 0% in each case.
As for `N#Cc1c(N)nc(Sc2cccc(O)c2)c(C#N)c1-c1ccccc1`, the RUmax is 37.6% in assay [1], 70.3% in assay [2] and 60.6% in assay [3].
For `COC(=O)c1cccc(Sc2nc(N)c(C#N)c(-c3ccccc3)c2C#N)c1`, in that order: 26.8%, 125% and 33.2%.
In the same order, the values of `COC(=O)c1ccc(-c2c(C#N)c(N)nc(Sc3cccc(C(=O)OC)c3)c2C#N)cc1` are 0%, 0% and 0%.
In the same order, the values of `N#Cc1c(N)nc(Sc2ccc(O)cc2)c(C#N)c1-c1cccc(O)c1` are 23.1%, 34% and 43.1%.
For the molecule `N#Cc1c(N)nc(Sc2ccc(Cl)cc2)c(C#N)c1-c1ccccc1`, the RUmax in assay [1] turned out to be 11.4%; in assay [2], 0%; in assay [3], 0%.
Take `COC(=O)c1ccc(-c2c(C#N)c(N)nc(Sc3ccc(O)cc3)c2C#N)cc1`: the RUmax in assay [1], in assay [2] and in assay [3] was 0% throughout.
As for `COC(=O)c1ccc(Sc2nc(N)c(C#N)c(-c3ccc(O)cc3)c2C#N)cc1`, the RUmax in assay [1], in assay [2] and in assay [3] was 0% each time.
Consider `COC(=O)c1ccc(Sc2nc(N)c(C#N)c(-c3ccccc3)c2C#N)cc1`, for which the RUmax in assay [1], in assay [2] and in assay [3] was 0% in each case.
Consider `COc1cccc(-c2c(C#N)c(N)nc(Sc3cccc(Cl)c3)c2C#N)c1`, for which the RUmax in assay [1] stood at 6.7%; in assay [2], 8.6%; in assay [3], 0%.
In the same order, the values of `N#Cc1c(N)nc(Sc2cccc(Cl)c2)c(C#N)c1-c1ccccc1` are 0%, 0% and 0%.
For `COC(=O)c1ccc(-c2c(C#N)c(N)nc(Sc3ccc(C(=O)O)cc3)c2C#N)cc1`, in that order: 0%, 5.9% and 8.5%.
For `N#Cc1c(N)nc(Sc2ccccc2F)c(C#N)c1-c1cccc(O)c1`, in that order: 9.2%, 17.2% and 18.8%.
In the case of `COc1ccc(-c2c(C#N)c(N)nc(Sc3cccc(Cl)c3)c2C#N)cc1`, the RUmax in assay [1], in assay [2] and in assay [3] was 0% each time.
For the molecule `CC(=O)Nc1ccc(Sc2nc(N)c(C#N)c(-c3c(F)cccc3F)c2C#N)cc1`, the RUmax in assay [1] is 20%; in assay [2], 37.3%; in assay [3], 40.1%.
